Yeast lifespan up = yeast lifespan extension; S. cerevisiae growth with nicotinamide, OD615; deaD strain in restrictive glucose medium; inhibition of the nicotinamide effect, % at 10 µM; 130,000 compounds, 0.68% hits;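 active = inhibition above a set limit, placed 3 SD over the median of all compounds, cut at about 26% in these data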;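 note: 0% = nicotinamide-treated wells and 100% = cells grown without nicotinamide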
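Test system – modified budding yeast, DeaD strain · Compound – single dose 10 µM compound, 0.25% DMSO · Times – culture preincubation 4 h, compound exposure 48 h, both 30 °C · Detection – optical density (absorbance) at 615 nm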
PTEN del growth = PTEN-deleted cell growth suppression; HCT116 PTEN-null viability, CellTiter-Glo, 60 h; active compounds read low; AID 827; 140,000 compounds, 1.2% hits; viability, % at 10 µM;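 active = viability at or below a set limit, 4 SD under the median of all tested compounds, cut at about 3.7% in these data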;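 note: PTEN knockout HCT116 line with beta catenin targeted HCT116 as companion control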
Yeast growth inh = chemicals that inhibit yeast BB579 growth in restrictive medium (lifespan-shortening candidates). S. cerevisiae BB579 growth, OD615, 48 h. inhibition, % at 10 µM. 140,000 compounds, 0.51% hits;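 active = inhibition above a set limit, 3 SD over the mean compound inhibition, cut at about 44% in these data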
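Test system: S. cerevisiae DeaD strain BB579 yeast; Medium: restrictive CSMM-D medium; Compound: one dose, 10 µM compound with 0.25% DMSO; Incubation: 4 h cell preincubation, 48 h compound exposure, 30 °C humidified; Signal: OD at 615 nm; Benchmarks: amphotericin B at 10 µg/mL as positive control.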
sdo1 growth = compounds rescuing growth of sdo1-depleted yeast, bone marrow failure model; 140,000 compounds, 0.21% hits; z-score at 10 µM; AID 817; S. cerevisiae sdo1-depleted JHY4D growth rescue, OD600 30 h; active compounds read high; pdr5 snq2 efflux-pump mutant strain;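 active = z-score above 3 at both the 24 hr and the 30 hr optical density reads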;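 note: z-score against mean and SD of all compound wells on the same plate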
bCat KO growth = beta-catenin-lacking colon tumor cell growth suppression | viability, % at 10 µM | HCT116 beta-catenin knockout viability, CellTiter-Glo, 60 h; active compounds read low | AID 818 | 140,000 compounds, 1.5% hits;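 active = viability at or under a set limit, the compound median less 4 SD, cut at about 6% in these data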;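 note: 0% = Hyamine 1622 control at 20 µM and 100% = untreated cell control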
* = called active by the depositor; nt = no result given. Hits are enriched below; roughly 2.8% of the tested compounds scored in any of these assays.

SMILES	Yeast lifespan up	PTEN del growth	Yeast growth inh	sdo1 growth	bCat KO growth
CC1=NN(c2ccc(C)cc2)C(=O)/C1=C\C=C\c1ccccc1	1	3.0*	-32	-0.54	3.1*
CCOC(=O)c1c(/N=C/C2=C(O)CCCC2=O)sc(C)c1C	-5	99	-33	0.63	96
O=C(N/N=C/c1sc2ccccc2c1O)c1cccc2ccccc12	-4	4	91*	1.3	4.1*
COC(=O)c1ccc(C(=O)NC(=S)Nc2ccc3nc(SC)sc3c2)cc1	3	1.5*	-5	-0.96	0.9*
Cc1ccc(C(=O)Nc2ccccc2C(=O)NC(C(=O)O)C(C)C)cc1 (stereo not drawn)	nt	0.8*	-2	-0.13	0.5*
O=S1(=O)Nc2c(ccc3cccnc23)-c2ccccc21	-13	2.3*	100*	-1.2	4.7*
Cc1cnc(NC(=O)c2cc3c(C)nn(-c4ccccc4)c3s2)s1	-10	40	-45	-1.9	61
Cc1sc2ncnc(SCC(=O)NNC(=O)COc3cccc4ccccc34)c2c1C	-12	93	-21	0.53	100
COc1ccc(C(=O)COC(=O)c2ccc(NC(=O)c3ccccc3)cc2)cc1	12	33	-33	1.5	1.1*
Cc1ccc(O)c(-c2cc(-c3ccccc3C)[nH]n2)c1	-14	20	99*	-2	14
CC(N=Cc1cccc(O)c1O)c1ccccc1 (stereo not drawn)	-10	94	96*	-0.06	87
Cc1cc(C)nc(N/C(=N\S(=O)(=O)Cc2ccccc2)Nc2ccccc2Br)n1	-1	38	-19	-0.17	46
COc1ccc(-n2nnnc2S(=O)(=O)Cc2ccc(C(=O)O)cc2)cc1	10	41	-49	0.66	53
Cn1nnnc1SCc1ccc([N+](=O)[O-])cc1	3	102	-13	0.75	98
O=C(Cc1cccs1)NNC(=S)NC(=O)c1ccccc1	7	17	86*	-0.49	21
Cn1nc([N+](=O)[O-])nc1Sc1ccc(Cl)cc1	0	78	-27	1.4	84
COc1ccc(C2CC(c3cccs3)=Nc3ccccc3S2)cc1 (stereo not drawn)	nt	24	-40	-0.92	26
COc1ccc2[nH]c3c(N4CC(C)OC(C)C4)ncnc3c2c1 (stereo not drawn)	-21	79	-27	-0.55	92
Cc1ccc(-n2nc(C)c(C3(O)C(=O)N(C)c4ccccc43)c2N)cc1 (stereo not drawn)	-4	84	4	0.24	79
OC(COCC(F)(F)C(F)(F)C(F)(F)C(F)F)Cn1c2ccc(Cl)cc2c2cc(Cl)ccc21 (stereo not drawn)	-1	1.7*	-33	-1.3	2.2*
O=C(O)c1cccc(S(=O)(=O)Nc2ccccc2Cl)c1	-4	90	-21	2.2	95
CNC1=C(N(C(C)=O)c2ccc(Br)cc2)C(=O)c2ccccc2C1=O	8	1.4*	-6	-0.92	1.3*
COc1ccc(OC)c(N2C(=O)CC(C(C)c3ccccc3)C2=O)c1 (stereo not drawn)	-4	95	-43	-0.79	103
Cc1ccc(NC(=O)CSc2nc3ccccc3c(=O)n2CCCC(=O)N2CCCC2)cc1	5	39	-91	-0.55	36
O=C(Nc1ccccc1)c1nnsc1S(=O)c1ccc(Cl)cc1 (stereo not drawn)	-21	2.2*	9	-2	7
SMILES	Yeast lifespan up	PTEN del growth	Yeast growth inh	sdo1 growth	bCat KO growth
CCOc1ccc(/C=C/C(=O)c2ccccc2)cc1OC	-7	7	-5	-0.91	9
O=C(O)c1cc2ccc3ccccc3c2oc1=O	nt	97	64*	0.26	94
Cc1cc(C)c(Nc2cc(S(=O)(=O)O)c(N)c3c2C(=O)c2ccccc2C3=O)c(C)c1	35*	77	-71	1.8	85
O=C(N/N=C/c1ccc(Br)s1)c1cccc([N+](=O)[O-])c1	0	41	-24	1	41
CCSc1ncc(/C=N/Nc2ccccc2)n1C	-18	81	30	-1.9	89
O=c1c(-c2ccc(Cl)cc2)[n+]([O-])c2ccccc2n1O	-15	97	100*	1.9	97
O=C(Nc1ccc(OC(F)F)cc1)Nc1cccc(C(F)(F)F)c1	-14	3.1*	-86	-3	2.3*
CCN(CC)CCCNC(=O)c1cc(-c2ccc(O)cc2)on1	-5	93	-46	0.37	90
COc1ccccc1OCc1nnc(SCC(=O)c2cc(Cl)ccc2OC)o1	-36	56	-70	-1.6	63
CCc1ccc(S(=O)(=O)NCCc2cn3ccsc3n2)s1	11	91	46*	0.74	89
Oc1[nH]c2ccccc2c1N=Nc1nc2ccccc2s1	-23	1.6*	-37	-0.06	1.3*
Cc1ccc(C)c(NC(=S)c2ccc3ccccc3n2)c1	-3	79	-32	-1.2	78
COc1ccc(/C=C/C(=O)c2cc(F)ccc2OC(=O)c2ccccc2C)cc1OC	5	2.1*	-22	-1.2	2.2*
Cc1nnsc1SCCNC(=O)c1ccc(F)cc1	-11	103	-27	0	111
Cc1ccc(Nc2nc(Nc3ccc(C)cc3)nc(SC3=NCCS3)n2)cc1	0	3.5*	-53	-1.7	4.2*
COc1ccc(C(NC(C)=O)c2c(O)ccc3ccccc23)cc1OC (stereo not drawn)	-5	84	-21	0.8	86
COc1ccc(C2SCC(C(=O)NCc3ccc(F)cc3)N2C(C)=O)cc1 (stereo not drawn)	-7	90	0	0.98	92
O=C(CN(C1CCCCC1)S(=O)(=O)c1ccc(Cl)cc1)N1CCOCC1	-2	100	-2	0.66	91
CCCC(=O)C1C(=O)CC(C)(C)C(c2cc(C)no2)C1=O (stereo not drawn)	56*	109	-48	1.6	92
O=C(Nc1ccn(Cc2ccccc2F)n1)c1ccc(COc2ccccc2Cl)cc1	-1	17	-49	-0.5	5.9*
C=CCn1c(O)c(C(CC)=NCCN2CCOCC2)c(=O)[nH]c1=O	37*	100	20	1.3	96
Cn1c(-c2ccccc2)c[n+]2c1-c1ccccc1C2	5	25	-6	1	17
O=S1(=O)C=C(Sc2nnc(-c3ccccc3)o2)c2ccccc21	43*	0.9*	36	-2.1	1.2*
C(=N\Nc1nc(Nc2ccccc2)nc(N2CCOCC2)n1)/c1c[nH]c2ccccc12	-13	10	-22	-0.7	13
Clc1ccc2oc3c(Cl)ncnc3c2c1	-6	14	-6	1.3	3.0*

Source: PubChem BioAssay
